Blank lines part the entries; values can stand above or below the compound they belong to. Active and inactive are the calls of the source. No cut-off for these calls is given here.
Tests used:
[1] = tested on: Escherichia coli; test: Effect on DNA cleavage in ampicillin resistant Escherichia coli DH5alpha transformed pBluescript 2 KS+ DNA assessed as number of colonies at 1 mM after 15 hrs by transformation assay
How it was run: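 Plasmid DNA (2.0 µg) exposed to tetrayne at 1.0 mM (final DMSO 3.0%) at 37 °C, recovered by ethanol precipitation, redissolved in water and heated 60 °C for 10 min. Heat-shock transformation of competent E. coli (DH5a or JM109) at 42 °C for 1 min, 1 h recovery in LB at 37 °C, plating on ampicillin (100 mg/L) LB agar, 37 °C for 15 h; colonies counted.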

[2] = tested on: Escherichia coli; test: Induction of Escherichia coli pBluescript 2 KS+ DNA cleavage by gel electrophoresis
How it was run: (§1)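 pBluescript II KS+ (2.0 µg) incubated overnight at 37 °C with tetrayne in 20 µL, final DMSO 3.0%. Level 1.0 mM; 0.1, 0.3, 0.6 mM also run for the dose series. DNA ethanol-precipitated, redissolved, held 60 °C 10 min then 37 °C 30 min, run on 0.7% agarose; ethidium bromide stain, UV imaging of supercoiled, nicked and linear forms.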

[3] = tested on: Escherichia coli; test: Induction of Escherichia coli pBluescript 2 KS+ DNA cleavage assessed as formation of burst star shaped architecture at 1 mM by atomic force microscopy
How it was run: (§2)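 Plasmid exposed to tetrayne (1.0 mM, 37 °C, 6 h), ethanol-precipitated, pellet taken up in water. Sample spotted on flat mica for 1 min at room temperature, excess water blown off with air, then single DNA molecule shapes imaged by atomic force microscopy.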

[4] = tested on: Escherichia coli; test: Induction of Escherichia coli pBluescript 2 KS+ DNA cleavage assessed as increase in nicked form 2 at 1 mM by gel electrophoresis; how it was run: as §1
[5] = tested on: Escherichia coli; test: Induction of Escherichia coli pBluescript 2 KS+ DNA cleavage assessed as linear form 3 at 1 mM by atomic force microscopy; how it was run: as §2
[6] = tested on: Escherichia coli; test: Induction of Escherichia coli pBluescript 2 KS+ DNA cleavage assessed as increase in form 3 at 1 mM by gel electrophoresis; how it was run: as §1
[7] = tested on: Escherichia coli; test: Induction of Escherichia coli pBluescript 2 KS+ DNA cleavage assessed as decrease in form 1 at 1 mM by gel electrophoresis; how it was run: as §1

Activity [1]: > 1000
SMILES: COCc1ccccc1C#CC#Cc1cc(C(=O)O)sc1C(=O)C#CC#CC(C)(C)C

Activity [1]: > 1000
SMILES: COCc1ccccc1C#CC#Cc1cc(C(=O)O)sc1C(O)C#CC#CC(C)(C)C (stereo unspecified)

The next lines start with the compound.

SMILES: CN(C)C
Activity [1]: > 1000

SMILES: COCc1ccccc1C#CC#Cc1cc(CN(C)C)sc1C(O)C#CC#CC(C)(C)C (stereo unspecified)
Activity [1]: > 1000

SMILES: COCc1ccccc1C#CC#Cc1cc(CN(C)C)sc1C(=O)C#CC#CC(C)(C)C
Activity [2]: Dose-dependent effect | Activity [3]: Active | Activity [4]: Active | Activity [5]: Active | Activity [6]: Active | Activity [7]: Active | Activity [1]: 8

— ChEMBL document CHEMBL1150296, “Synthesis and DNA cleaving activity of water-soluble non-conjugated thienyl tetraynes” (Bioorg Med Chem, 2008)
